Screening data from PubChem BioAssay.
An excerpt weighted towards active compounds, which were near 2.4% of everything screened.
M18AAP inhibitor – blocks P. falciparum M18 aspartyl aminopeptidase; AID 1822; inhibition, % at 7.35 µM; 290,000 tested, 1.2% active; recombinant PfM18AAP, H-Glu-NHMec fluorogenic cleavage;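 active means inhibition above the campaign mean inhibition over all tested compounds plus 3 SD, cut at about 28% in these data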;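 further: 0% = plate median of test compound wells and 100% = 2 mM ZnCl2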
HGIII-sPLA2 inh – Inhibits HGIII-sPLA2 liposome hydrolysis, primary screen | Q9NZ20 | 370,000 tested, 0.56% active | inhibition, % at 12.2 µM | QFRET BODIPY PC-A2 liposome hydrolysis, fluorescence;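 active means inhibition above mean plus 3 SD of compounds lying within the high and low control bounds, cut at about 19% in these data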;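 further: 0% = median of test compound wells and 100% = no enzyme DMSO wells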
Target sequence (Q9NZ20 whole entry, looked up): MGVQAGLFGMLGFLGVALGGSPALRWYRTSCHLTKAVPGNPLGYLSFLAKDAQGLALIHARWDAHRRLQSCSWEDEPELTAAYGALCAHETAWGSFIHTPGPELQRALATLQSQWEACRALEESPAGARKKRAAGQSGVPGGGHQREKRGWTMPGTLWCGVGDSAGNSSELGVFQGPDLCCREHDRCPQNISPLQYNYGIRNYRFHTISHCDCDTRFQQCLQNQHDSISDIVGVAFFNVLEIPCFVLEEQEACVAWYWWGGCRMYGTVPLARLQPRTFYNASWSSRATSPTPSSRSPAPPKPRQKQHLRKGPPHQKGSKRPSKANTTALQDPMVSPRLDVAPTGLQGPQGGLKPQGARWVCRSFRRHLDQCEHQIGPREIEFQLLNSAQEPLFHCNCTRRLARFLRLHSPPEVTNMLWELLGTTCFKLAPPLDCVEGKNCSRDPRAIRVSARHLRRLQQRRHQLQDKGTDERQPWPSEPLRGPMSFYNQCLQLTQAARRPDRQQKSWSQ
VIM-2 inhibitor – blocks Pseudomonas aeruginosa VIM-2 metallo-beta-lactamase; purified VIM-2, nitrocefin hydrolysis, epi-absorbance fluorescence; inhibition, % at 5.6 µM; 290,000 tested, 0.89% active; AID 1527;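 active means inhibition above the mean of all tested compounds plus 3 SD, cutoff set per screening run, cut at about 7.5% in these data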;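 further: red hydrolysis product quenches plate fluorescence so inhibitors raise well fluorescence; 0% = enzyme with DMSO and 100% = DMSO without enzyme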
IMP-1 inhibitor – blocks Pseudomonas aeruginosa IMP-1 metallo-beta-lactamase | purified IMP-1, nitrocefin hydrolysis, epi-absorbance fluorescence | 290,000 tested, 0.45% active | inhibition, % at 5.6 µM;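 active means inhibition above the mean plus 3 SD of all compounds in the same screening run, cut at about 4.5% in these data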;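 further: 0% = IMP-1 with DMSO and 100% = DMSO wells lacking enzyme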
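System: Purified IMP-1 | Read-out basis: Percent enzyme inhibition | Controls: IMP-1 with DMSO as 0%, enzyme-free DMSO as 100% | Replicates: One well per compound | Doses: 5.6 µM nominal single concentration | Detection: Epi-absorbance fluorescence, 480 nm excitation, 530 nm emission | Incubation: 25 °C, 15 min preincubation, 25 min reaction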
sPLA2 confirm – human GIII-sPLA2 inhibition, confirmation; shares compounds with HGIII-sPLA2 inh; recombinant hGIII-sPLA2, BODIPY PC-A2 QFRET fluorescence; inhibition, % at 12.2 µM; 2,000 tested, 34% active;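 active means mean inhibition across triplicates above the hit cutoff set in the earlier primary screen, cut at about 19% in these data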;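 further: 0% = enzyme with DMSO and 100% = DMSO wells lacking enzyme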
535nm interf – optically interferes with 535nm fluorescence in sPLA2 counter-screen; shares compounds with HGIII-sPLA2 inh; BODIPY FL product fluorescence interference, QFRET; inhibition, % at 12.2 µM; 2,000 tested, 8.5% active; AID 743282;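 active means average inhibition above the solvent-only control mean plus 3 SD, cut at about 6% in these data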;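 further: 0% = DMSO with substrate plus product and 100% = DMSO with substrate alone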
535nm interf DR – counter-screen for HGIII-sPLA2 inhibitors: 535nm fluorescence interference, dose response; 240 tested, under 10 active; IC50, µM; AID 743455; BODIPY FL product fluorescence interference, cell-free; shares compounds with HGIII-sPLA2 inh;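 active means IC50 at or below 10 µM; inactive means IC50 above 10 µM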
* = called active by the depositor; · = no result shown.

SMILES	M18AAP inhibitor	HGIII-sPLA2 inh	VIM-2 inhibitor	IMP-1 inhibitor	sPLA2 confirm	535nm interf	others
CCOc1ccc(OCCCN(C)C)cc1	-2	1	-5	-2	·	·
COc1ccc(NS(=O)(=O)c2cc(N)ccc2N2CCCC2)cc1	·	21*	·	·	8	3
COc1ccc(-n2c(O)c(C=Nc3ccccc3)c3ccccc3c2=O)cc1OC	-1	-5	0	-5	·	·
Cc1cccc(-c2nnn3c2nc(NCCc2ccc(S(N)(=O)=O)cc2)c2ccccc23)c1	5	22*	-5	-2	-6	-2
C#CC[N+](C)(C)CCCCCCCCCCCC	-6	23*	-3	-3	-6	-33
CCOC(=O)c1cnc2c(Cl)cccc2c1NCCN1CCOCC1	-13	-5	2	-2	·	·
Cc1cccc(NC(=O)NNC(=O)c2ccc3ccccc3c2O)c1	27	29*	-4	-2	30*	2	535nm interf DR=>122
O=C(c1ccccc1)N1CC[C@H]2[C@H](CCCN2Cc2cc(F)cc(F)c2)C1	·	-5	·	·	·	·
O=C(CN(C(=O)c1ccc(Cl)cc1)C1CCCCC1)Nc1ccc(Cl)c([N+](=O)[O-])c1	-8	20*	-6	-5	-7	-16
CC(C)CSc1ncccc1-c1nc2ccccc2[nH]1	·	0	·	·	·	·
Cc1ccc(NC(=S)N2CCN(Cc3ccccc3)CC2)cc1	-2	0	-4	-3	·	·
COc1ccc2nc(NNC(=O)C3COc4ccccc4O3)sc2c1 (centres undefined)	31*	22*	-4	0	18	2
Cc1cc(C)c(O)c(-c2n[nH]c3c2C(c2cccc(O)c2)N(Cc2ccco2)C3=O)c1 (centres undefined)	17	24*	-1	-1	-49	0
C/C(=N\NC(=O)c1nnn(-c2nonc2N)c1CN(C)c1ccccc1)c1ccccc1O	-1	24*	-3	-2	33*	-2	535nm interf DR=>122
C=CCNC(=O)/C(C#N)=C/c1c(N2CCN(c3ccc(OC)cc3)CC2)nc2c(C)cccn2c1=O	8	2	0	-3	·	·
COc1ccc(-n2c(-c3ccc(Cl)cc3)c[nH]c2=S)cc1	-2	22*	-4	-3	29*	2
CCCCOc1ccc(C2/C(=C(\O)c3ccc4c(c3)OCCO4)C(=O)C(=O)N2CCCN2CCOCC2)cc1 (centres undefined)	5	-11	-1	0	·	·
Cc1ccc(NC(=O)CSc2ncn[nH]2)c([N+](=O)[O-])c1	·	-5	·	·	·	·
O=C(COc1ccc([N+](=O)[O-])cc1)NNC(=O)Nc1ccccc1F	13	-10	-6	-1	·	·
O=C1OC(c2ccccc2)/C(=C(/O)c2ccc(Cl)cc2)C1=O (centres undefined)	12	22*	-2	-2	-39	-3
COC(=O)c1cc(CSC(=N)N)ccc1OCCC(C)C	-1	21*	-2	-4	29*	-13
CCN(CC)C(=O)c1cccc(-c2csc(C(C)(O)c3ccc(OC)cc3)n2)c1 (centres undefined)	·	-17	·	·	·	·
CCCN1CCC(N2CCN(c3cccc(C(F)(F)F)c3)CC2)CC1	5	2	-4	-4	·	·
O=C(OCc1cn(Cc2cc(F)cc(F)c2)nn1)N1CCOCC1	·	9	·	·	·	·
CC(C)Cn1c(-c2ccc(Br)cc2)c[nH]c1=S	-4	28*	-3	-5	37*	6
Cc1cccc(C(=O)NNC(=S)NC(=O)c2ccccc2)c1	·	23*	·	·	36*	-5	535nm interf DR=>122
O=C(NCc1cccs1)C1CCCN(S(=O)(=O)c2cccs2)C1 (centres undefined)	2	-2	-2	3	·	·
COc1ccc(N(C(=O)CCC(=O)Nc2cc(C)on2)C(C(=O)NC2CCCC2)c2ccco2)cc1 (centres undefined)	4	-5	-3	-3	·	·
CC1(NC(=S)NCCO)CCS(=O)(=O)C1 (centres undefined)	0	20*	0	0	0	-8
Cc1ccc(NC(=O)C2CCCO2)cc1[N+](=O)[O-] (centres undefined)	-3	20*	-3	-3	1	-2
